Source: PubChem (several laboratories)
This is a sample that favours compounds with a hit; in the whole collection about 2.3% have one here.
SR-BI uptake up: SR-BI HDL lipid transfer activation | activation, % at 12.5 µM | actives 0.096% (n = 320,000) | CHO ldlA[mSR-BI] cells, DiI-HDL uptake fluorescence, 3 h; 100 = double the neutral-control signal;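 active = mean replicate activation of at least 60% and every replicate at or above 60%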;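 also: 0% = median plate neutral-control signal and 100% = twice that signal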
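Assay system: LDL receptor-deficient CHO ldlA cells overexpressing murine SR-BI / Medium: BSA-supplemented, HEPES-buffered Ham's F12, pH 7.4 / Probe or stimulus: DiI-labelled HDL at 10 µg/mL final / Timing: compound with DiI-HDL co-incubation, 3 h at 37 °C / Technique: bottom-read cell fluorescence after medium removal, ex 550/em 595 nm / Measure: HDL uptake via cellular fluorescence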
CAL PDZ FP-1: blocks peptide binding to the human CAL PDZ domain; inhibition, % at 24.9 µM; actives 0.92% (n = 300,000); purified CAL PDZ, TMR-peptide fluorescence polarization, 1 h;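 active = mean inhibition of at least 30% with at least half of replicates also reaching 30%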;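 also: 0% = DMSO neutral control and 100% = excess unlabeled competitor peptide PRC23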
ATG4B inh: blocks human ATG4B protease cleavage of LC3 substrate; ATG4B cleavage of LC3-PLA2, NBD-HPC fluorescence, 1 h; AID 504462; actives 0.51% (n = 340,000); inhibition, % at 8.33 µM; Q9Y4P1; in the data active = inhibition above about 40%
CAL PDZ FP-2: inhibitors of human CAL PDZ peptide binding; purified CAL PDZ, TMR-peptide fluorescence polarization, 1 h; inhibition, % at 20 µM; actives 0.02% (n = 330,000);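 active = highest replicate inhibition of at least 40%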;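 also: plate controls were DMSO neutral control wells for no effect and unlabeled competitor peptide control wells for full effect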
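Assay system – tagged CAL PDZ protein CerCALP, purified · Timing – 1 h at RT · Compound – single point, 20 µM · Measured by – fluorescence polarization from S- and P-plane intensities, G-factor corrected · Evaluation – inhibition from polarization loss · Probe or stimulus – TMR reporter peptide T*-PRC34 · Buffer or medium – pH 7.4 phosphate-saline buffer, reducing agent, detergent, IgG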
SR-BI DiI inh: inhibitors of mouse SR-BI mediated HDL lipid uptake; actives 0.96% (n = 320,000); AID 488896; Q61009; inhibition, % at 12.5 µM; ldlA[mSR-BI] CHO cells, DiI-HDL uptake fluorescence, 3 h;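 active = mean replicate inhibition of at least 70% and a set share of replicates each scoring 70 or more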;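 also: 0% = median of neutral control wells and 100% = median of positive control wells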
Target sequence (Q61009 whole entry, looked up): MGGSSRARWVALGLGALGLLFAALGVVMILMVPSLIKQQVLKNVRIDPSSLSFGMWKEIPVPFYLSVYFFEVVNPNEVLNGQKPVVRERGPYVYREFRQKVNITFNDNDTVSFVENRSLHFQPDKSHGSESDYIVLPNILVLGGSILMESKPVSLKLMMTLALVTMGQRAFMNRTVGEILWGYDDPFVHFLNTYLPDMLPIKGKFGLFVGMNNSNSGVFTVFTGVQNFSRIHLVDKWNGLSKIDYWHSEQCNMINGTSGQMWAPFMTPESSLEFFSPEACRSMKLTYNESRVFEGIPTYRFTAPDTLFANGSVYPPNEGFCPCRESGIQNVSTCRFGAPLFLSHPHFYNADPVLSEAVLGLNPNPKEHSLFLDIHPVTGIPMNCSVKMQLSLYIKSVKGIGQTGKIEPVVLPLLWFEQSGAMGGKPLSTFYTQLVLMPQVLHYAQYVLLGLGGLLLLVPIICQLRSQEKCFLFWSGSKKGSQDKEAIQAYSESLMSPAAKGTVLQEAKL
Starred values were filed as active, the others as inactive; x = no result shown; + = active, no number.

SMILES	SR-BI uptake up	CAL PDZ FP-1	ATG4B inh	CAL PDZ FP-2	SR-BI DiI inh
Cc1ccc(S(=O)(=O)N(C)CC(=O)NCCCn2nc(C)cc2C)cc1	-4	62*	1	1	4
Cc1c(C(=O)Nc2ccc(Cl)cc2)c2ccccn2c1C(=O)c1ccc(F)cc1	-51	-3	-3	0	51
O=C(Nc1nc2ccccc2[nH]1)c1cc2ccccc2o1	2	46*	-5	25	-2
O=C(O)c1ccc(/C=C/c2nc3ccccc3c(=O)[nH]2)cc1	24	+	-5	2	-24
Cc1cccc(NC(=O)CSc2nc3ccccc3o2)c1	4	-5	-8	-1	-4
COCC1CCCCN1C(=O)c1cccc(OC2CCN(S(C)(=O)=O)CC2)c1 (configuration not stated)	24	-1	0	-1	-24
Cn1c(=S)n(/N=C/c2cccs2)c2ccccc21	262*	-3	-6	-2	-262
Cc1cc(=O)n2nc(N3CCC(C(=O)NCc4cccc(Cl)c4)CC3)sc2n1	-20	x	18	-2	20
Cc1ccc(NC(=O)c2ccc(Cl)c(S(=O)(=O)NCc3ccco3)c2)c(O)c1	-90	-1	-5	-1	90*
O=C(CN1c2ccccc2Sc2ccccc21)NNC(=S)Nc1ccc(Cl)cc1Cl	-76	-2	-6	0	76*
COc1cccc(NC(=O)c2ccc3nsnc3c2)c1	-32	49*	1	-2	32
CC(c1ccccc1)C(NC(=O)OCC1c2ccccc2-c2ccccc21)C(=O)O (configuration not stated)	7	-1	28	-2	-7
CCN(CC)C(=O)CN1C(=O)c2cccc3cccc1c23	5	37*	-8	x	-5
CCOc1ccc(/C=C/C2=Cc3c(sc(NC(=O)CSc4n[nH]c(N)n4)c3C#N)C(C)(C)C2)cc1	-34	x	2	-2	34
CCOc1ccc(-c2c(C(=O)N/N=C/c3ccc(C)o3)nnn2-c2nonc2N)cc1	-76	-3	-2	-1	76*
CC1CCN(c2ccc(C(=O)NCc3ccco3)cc2[N+](=O)[O-])CC1	-24	-2	3	-1	24
CCN(CC(=O)Nc1ccc(NC(C)=O)cc1)C(=O)c1ccc(N(C)S(=O)(=O)c2ccc(C)cc2)cc1	-6	-1	-43	-2	6
CC1=C/C(=N\OS(=O)(=O)c2ccccc2)C(C)=CC1=O	-79	0	0	-2	79*
Cc1cccc(NC(=O)C2Cc3ccccc3O/C2=N\O)c1 (configuration not stated)	-5	5	-4	-1	5
Cc1n[nH]c(C)c1Sc1ccccc1N=Cc1cc(Cl)cc([N+](=O)[O-])c1O	-4	-5	9	-2	4
COc1ccc2c3c(ccc2c1)C(=O)/C(=C/O)CC3	-13	-3	3	1	13
CC12CCC(O)CC1=CCC1C2CCC2(C)C1CCC21CCC(=O)O1 (configuration not stated)	22	-8	-7	-1	-22
Cc1c(Cl)c([N+](=O)[O-])nn1CC(=O)Nc1c(C)n(C)n(-c2ccccc2)c1=O	3	53*	-6	-1	-3
CCOc1ccccc1-n1c(SCC(=O)N2CCOCC2)nnc1-c1ccccn1	24	42*	-4	x	-24
O=C(NC(Cc1ccccc1)C(=O)O)c1ccco1 (configuration not stated)	14	32*	2	0	-14
COc1cccc(C=NNC(=O)c2ccncc2)c1O	-31	x	-6	-1	31
O=C(Nc1ccc(Br)cc1)C1CCN(c2cnccn2)CC1	13	1	3	-3	-13
Clc1ccc(-c2nnc(-c3ccccc3)nc2-c2c[nH]c3ccccc23)cc1	-33	3	6	0	33
C=CC[C@@H](CC(=O)NCCO)C(=O)NC[C@H](OC(=O)[C@@H](CC=C)Cc1ccc(F)cc1)c1ccccc1	-23	-1	-15	-1	23
Cc1ccnc(NS(=O)(=O)c2ccc(NC(=O)c3ccc(Cl)cc3[N+](=O)[O-])cc2)n1	17	-3	-5	-1	-17
